The source made the active and inactive calls. The rule behind the calls is not given here.
What was measured:
MCF7 = assay: Antiproliferative activity against human MCF7 cells after 48 hrs by MTT assay; assay type: functional, cell-based; conditions: MCF7, 48 h
Summary of the method: (§1)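 Cells grown in DMEM with 10% FBS at 37 °C, 5% CO2; seeded at 6 × 10^3 cells/well, allowed to attach 12 h, then exposed to compound at final 50, 25, 10, 1 and 0.1 µM for 48 h. MTT (5 mg/mL) added for 4 h, formazan dissolved in DMSO, absorbance read at 490 nm; IC50 taken from the resulting curve.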

HepG2 [1] = assay: Antiproliferative activity against human HepG2 cells after 48 hrs by MTT assay; assay type: functional, cell-based; conditions: HepG2, 48 h; summary of the method: as §1
[2] = Antiproliferative activity against human QGY7701 cells after 48 hrs by MTT assay; assay type: cell-based; conditions: QGY7701, 48 h; summary of the method: as §1
[3] = target: Baculoviral IAP repeat-containing protein 5 (Homo sapiens) (UniProt O15392); assay: Binding affinity to survivin (unknown origin) up to 1.8 uM after 20 mins by spectrofluorimetric titration method
Mus musculus [4] = assay: Toxicity in nude mouse ectopically xenografted with human HepG2 cells assessed as body weight loss at 25 mg/kg, ip administered once in 2 days measured after 10 days relative to control; assay type: organism-based; conditions: in vivo, 240 h
Mus musculus [5] = assay: Toxicity in nude mouse ectopically xenografted with human HepG2 cells assessed as liver weight index at 25 mg/kg, ip administered once in 2 days measured after 30 days (reference value: 0.0009 to 0.0187); assay type: organism-based; conditions: in vivo, 720 h
Mus musculus [6] = assay: Toxicity in nude mouse ectopically xenografted with human HepG2 cells assessed as spleen weight at 25 mg/kg, ip administered once in 2 days measured after 30 days (reference value: 0.071 to 0.248 g); assay type: organism-based; conditions: in vivo, 720 h
Mus musculus [7] = assay: Toxicity in nude mouse ectopically xenografted with human HepG2 cells assessed as liver weight at 25 mg/kg, ip administered once in 2 days measured after 30 days (reference value: 0.069 to 0.434 g); assay type: organism-based; conditions: in vivo, 720 h
Mus musculus [8] = assay: Toxicity in nude mouse ectopically xenografted with human HepG2 cells assessed as spleen weight index at 25 mg/kg, ip administered once in 2 days measured after 30 days (reference value: 0.002 to 0.0106); assay type: organism-based; conditions: in vivo, 720 h
HepG2 [9] = assay: Antitumor activity against human HepG2 cells ectopically xenografted in nude mouse assessed as tumor growth inhibition at 25 mg/kg, ip administered once in 2 days measured after 30 days relative to control; assay type: functional; conditions: read-out: TGI
HepG2 [10] = assay: Downregulation of Bcl2 expression in human HepG2 cells at 10 uM after 24 hrs by Western blot method; assay type: functional, cell-based
Summary of the method: (§2)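 HepG2 cells in 6 cm dishes exposed to a range of concentrations (1–10 µM) for 24 h. Lysate protein measured by BCA, run on 12% SDS-PAGE and transferred to PVDF. Membrane blocked in 5% milk for 1 h, primary antibody overnight at 4 °C, bands imaged after antibody hybridisation.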

[11] = target: Baculoviral IAP repeat-containing protein 5 (Homo sapiens) (UniProt O15392); assay: Binding affinity to survivin (unknown origin) after 20 mins by spectrofluorimetric titration method
Summary of the method: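 Intrinsic fluorescence titration of purified survivin (0.3 µM) in 10 mM PBS, pH 7.4, at 37 °C. Compound added to final 0–1.6 µM; 20 min incubation before recording emission spectra with excitation at 280 nm. Spectra compared with and without survivin.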

[12] = target: T1, DNA topoisomerase 1 (Homo sapiens) (UniProt P11387); assay: Inhibition of recombinant human topoisomerase-1-mediated relaxation of pBR322 DNA substrate after 30 mins agarose gel electrophoresis method
T1 sequence (whole entry): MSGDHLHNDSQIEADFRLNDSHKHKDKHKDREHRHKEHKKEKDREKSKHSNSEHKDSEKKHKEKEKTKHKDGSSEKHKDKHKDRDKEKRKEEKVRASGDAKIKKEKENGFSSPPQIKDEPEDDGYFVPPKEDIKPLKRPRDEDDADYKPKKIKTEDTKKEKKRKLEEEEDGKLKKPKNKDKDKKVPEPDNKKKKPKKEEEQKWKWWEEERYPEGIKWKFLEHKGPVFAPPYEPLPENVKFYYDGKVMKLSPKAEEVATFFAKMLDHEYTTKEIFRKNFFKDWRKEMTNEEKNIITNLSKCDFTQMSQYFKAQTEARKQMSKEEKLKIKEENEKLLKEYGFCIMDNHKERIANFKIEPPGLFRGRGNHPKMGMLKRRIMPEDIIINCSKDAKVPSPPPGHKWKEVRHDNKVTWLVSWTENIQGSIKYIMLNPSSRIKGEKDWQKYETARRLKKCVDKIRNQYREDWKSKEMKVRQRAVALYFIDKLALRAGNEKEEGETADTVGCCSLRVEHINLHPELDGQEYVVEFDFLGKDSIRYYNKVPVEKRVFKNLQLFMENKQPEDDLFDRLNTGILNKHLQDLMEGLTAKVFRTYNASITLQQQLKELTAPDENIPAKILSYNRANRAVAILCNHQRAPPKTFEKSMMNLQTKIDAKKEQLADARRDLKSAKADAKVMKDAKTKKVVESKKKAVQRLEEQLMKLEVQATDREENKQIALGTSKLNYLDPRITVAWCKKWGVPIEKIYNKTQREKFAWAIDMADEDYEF

HepG2 [13] = assay: Upregulation of cleaved caspase-7 expression in human HepG2 cells at 10 uM after 24 hrs by Western blot method; assay type: functional, cell-based; summary of the method: as §2
Homo sapiens [14] = species on record: Homo sapiens; assay: Inhibition of recombinant human topoisomerase-2-mediated decatenation at 50 uM using kinetoplast DNA as substrate after 30 mins agarose gel electrophoresis method relative to control
Summary of the method: (§3)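 Human Topo II decatenation run by a contract laboratory. Compound or 50% DMSO combined with reaction mix and diluted enzyme, incubated 35 ± 2 °C for 30 min, then stop buffer added. Products separated on 1% agarose, stained 10 min with 2.3 µg/ml ethidium bromide, destained 20 min, bands quantified densitometrically. Doxorubicin at 1 and 10 µM as positive controls, no-compound negative control; run in duplicate.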

HepG2 [15] = assay: Downregulation of survivin expression in human HepG2 cells after 24 hrs by Western blot method; assay type: functional, cell-based; summary of the method: as §2
Bos taurus = species on record: Bos taurus; assay: Binding affinity to calf thymus DNA at 40 uM after 5 mins by UV absorbance spectrophotometric method; conditions: in the assay text read “fluorescence spectroscopic method” for “UV absorbance spectrophotometric method”
Summary of the method: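 Fluorescence emission titration on a spectrofluorometer in 5 mM Tris, 50 mM NaCl, pH 7.2. Compound fixed at 40 µM final; ct DNA added at 0, 8, 16, 24, 32, 40, 60, 80 and 120 µM final. DNA concentration set by UV using ε260 = 6600 M-1 cm-1. Excitation 280 nm; 5 min incubation before reading.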

HepG2 [16] = assay: Upregulation of cleaved PARP expression in human HepG2 cells up to 10 uM after 24 hrs by Western blot method; assay type: functional, cell-based; summary of the method: as §2
Homo sapiens [17] = species on record: Homo sapiens; assay: Inhibition of recombinant human topoisomerase-2-mediated decatenation at 10 uM using kinetoplast DNA as substrate after 30 mins agarose gel electrophoresis method relative to control; summary of the method: as §3

Sequence of Baculoviral IAP repeat-containing protein 5 (Homo sapiens) (O15392 whole entry): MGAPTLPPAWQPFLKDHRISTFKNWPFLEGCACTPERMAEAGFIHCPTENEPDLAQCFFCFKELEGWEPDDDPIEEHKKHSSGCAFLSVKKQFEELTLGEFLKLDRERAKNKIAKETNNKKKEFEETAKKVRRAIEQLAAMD

| SMILES | IC50 (MCF7) [µM] | IC50 (HepG2 [1]) [µM] | further results |
| --- | --- | --- | --- |
| COc1cccc2c(=O)c3c(NN)ccc(C(=O)NCCCN(C)C)c3[nH]c12 | 14.8 | 12.3 |  |
| COc1cc(CNc2ccc(C(=O)NCCN(C)C)c3[nH]c4c([N+](=O)[O-])cccc4c(=O)c23)cc(OC)c1OC | 5.73 | 7 |  |
| CN(C)CCCNC(=O)c1ccc(N(C)C)c2c(=O)c3cccc([N+](=O)[O-])c3[nH]c12 | 9.29 | 36.8 |  |
| COc1cccc(CNc2ccc(C(=O)NCCN(C)C)c3[nH]c4c(C)cccc4c(=O)c23)c1 | 3.65 | 2.82 | IC50 [2]: 3.12 µM |
| COCCN1C(C)=[N+](Cc2cnccn2)C2Cc3ccccc3CC21 (centres undefined) | 4.13 | 15.3 | Activity [3]: inactive |
| O=c1[nH]cc(F)c(=O)[nH]1 [FLUOROURACIL] |  |  | Activity (Mus musculus [4]): 30%; Activity index (Mus musculus [5]): 0.0034 to 0.0231; Activity (Mus musculus [6]): 0.091 to 0.26 g; Activity (Mus musculus [7]): 0.062 to 0.419 g; Activity index (Mus musculus [8]): 0.005 to 0.0144; inhibition in vivo at 25 mg/kg (HepG2 [9]): 64% |
| COc1ccc(CNc2ccc(C(=O)NCCN(C)C)c3[nH]c4c(OC)cccc4c(=O)c23)cc1 | 6.13 | 5.15 |  |
| CN(C)CCCNC(=O)c1ccc(NCc2ccccc2)c2c(=O)c3cccc([N+](=O)[O-])c3[nH]c12 | 2.92 | 2.43 | IC50 [2]: 3.97 µM |
| COc1cccc2c(=O)c3c(NCc4ccccc4)ccc(C(=O)NCCN(C)C)c3[nH]c12 | 13.7 | 5.5 |  |
| COc1ccc(CNc2ccc(C(=O)NCCN(C)C)c3[nH]c4c(Cl)cc(Cl)cc4c(=O)c23)cc1 | 17.5 | 17.5 |  |
| COc1ccc(CNc2ccc(C(=O)NCCCN(C)C)c3[nH]c4c(N)cccc4c(=O)c23)cc1 | 13.4 | 5.68 |  |
| CCc1ccc(CNc2ccc(C(=O)NCCCN(C)C)c3[nH]c4c([N+](=O)[O-])cccc4c(=O)c23)cc1 | 4.69 | 5.78 |  |
| COCCNC(=O)c1ccc(NCc2ccccc2)c2c(=O)c3cccc(C)c3[nH]c12 | > 50 | 17.2 |  |
| COc1cc(CNc2ccc(C(=O)NCCN(C)C)c3[nH]c4c(OC)cccc4c(=O)c23)cc(OC)c1OC | > 50 | > 50 |  |
| COc1ccc(CNc2ccc(C(=O)NCCCN(C)C)c3[nH]c4c([N+](=O)[O-])cccc4c(=O)c23)cc1 |  |  | Activity (HepG2 [10]): Active; Activity [11]: Dose-dependent effect; inhibition [12]: inactive; Activity (HepG2 [13]): Active; inhibition (Homo sapiens [14]): 10.9%; Activity (HepG2 [15]): Dose-dependent effect; Activity (Bos taurus): inactive; Activity (HepG2 [16]): Active |
| COCCNC(=O)c1ccc(NCc2ccc(C(F)(F)F)cc2)c2c(=O)c3cccc(C)c3[nH]c12 | > 50 | > 50 |  |
| COCCNC(=O)c1ccc(NCc2cc(OC)c(OC)c(OC)c2)c2c(=O)c3cccc(C)c3[nH]c12 | > 50 | > 50 |  |

| SMILES | IC50 (MCF7) [µM] | IC50 (HepG2 [1]) [µM] | further results |
| --- | --- | --- | --- |
| COCCNC(=O)c1ccc(NCc2ccc(OC)cc2)c2c(=O)c3cccc(C)c3[nH]c12 | > 50 | > 50 |  |
| COc1cccc2c(=O)c3c(Cl)ccc(C(=O)NCCN(C)C)c3[nH]c12 | 18.5 | 24.7 |  |
| Cc1cccc2c(=O)c3c(NN)ccc(C(=O)NCCN(C)C)c3[nH]c12 | 13 | 8.85 |  |
| COc1cccc2c1C(=O)c1c(O)c3c(c(O)c1C2=O)C[C@@](O)(C(=O)CO)C[C@@H]3O[C@H]1C[C@H](N)[C@H](O)[C@H](C)O1 |  |  | inhibition (Homo sapiens [17]): 74.4% |
| COc1cccc(CNc2ccc(C(=O)NCCN(C)C)c3[nH]c4c([N+](=O)[O-])cccc4c(=O)c23)c1 | 5.09 | 8.61 |  |
| COCCNC(=O)c1ccc(NCc2cccc(OC)c2)c2c(=O)c3cccc(C)c3[nH]c12 | > 50 | > 50 |  |
| COc1ccc(CNc2ccc(C(=O)NCCCN(C)C)c3[nH]c4c(OC)cccc4c(=O)c23)cc1 | 9.97 | 10.8 |  |
| CN(C)CCNC(=O)c1ccc(Cl)c2c(=O)c3cccc([N+](=O)[O-])c3[nH]c12 | 2.28 | 14.5 |  |
| CN(C)CCNC(=O)c1ccc(N(C)C)c2c(=O)c3cccc([N+](=O)[O-])c3[nH]c12 | 3.54 | 28.6 |  |
| CN(C)CCNC(=O)c1ccc(NCc2ccccc2)c2c(=O)c3cccc([N+](=O)[O-])c3[nH]c12 | 5.61 | 9.59 |  |
| COc1cc(CNc2ccc(C(=O)NCCN(C)C)c3[nH]c4c(C)cccc4c(=O)c23)cc(OC)c1OC | 5.06 | 4.96 |  |
| COc1ccc(CNc2ccc(C(=O)NCCCN(C)C)c3[nH]c4c(C)cccc4c(=O)c23)cc1 | 4.12 | 5.94 |  |
| Cc1cccc2c(=O)c3c(NCc4ccccc4)ccc(C(=O)NCCN(C)C)c3[nH]c12 | 5.48 | 7.99 |  |
| Cc1cccc2c(=O)c3c(Cl)ccc(C(=O)NCCN(C)C)c3[nH]c12 | > 50 | > 50 |  |
| COc1ccc(CNc2ccc(C(=O)NCCN(C)C)c3[nH]c4c([N+](=O)[O-])cccc4c(=O)c23)cc1 | 1.05 | 4.5 |  |
| COc1ccc(CNc2ccc(C(=O)NCCN(C)C)c3[nH]c4c(C)cccc4c(=O)c23)cc1 | 6.84 | 2.11 | IC50 [2]: 6.91 µM |

Source: ChEMBL document CHEMBL4007449, “Novel multi-substituted benzyl acridone derivatives as survivin inhibitors for hepatocellular carcinoma treatment” (Eur J Med Chem, 2017)
